Source: PubChem BioAssay
Activity calls are given as the source filed them. Rule as the data show it, unless noted: active = inhibition above about 30%; inactive = the rest.

Key:
[1] = Her2 expression decrease, cell viability multiplex – SKBR3 breast tumor cells, AlphaScreen, ATP viability, primary screen (AID 461;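 active = Her2 level under about 52% in both replicate screens, with viability over 70% of control, limit read from the data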;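 as to Her2 level: lower value means less Her2 protein in the cells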;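 as to viability: percent of carrier control wells set as 100% viability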); conditions: SKBR3 Her2 protein level, 18-24 h, measured here: SKBR3 viability, ATP luminescence, at 10 µM
[2] = biological target: Receptor tyrosine-protein kinase erbB-2 (Homo sapiens) (UniProt P04626); experiment: as above; conditions: 18-24 h, at 10 µM, stronger effect = lower value
Chain of Receptor tyrosine-protein kinase erbB-2 (Homo sapiens) (P04626 whole entry, looked up): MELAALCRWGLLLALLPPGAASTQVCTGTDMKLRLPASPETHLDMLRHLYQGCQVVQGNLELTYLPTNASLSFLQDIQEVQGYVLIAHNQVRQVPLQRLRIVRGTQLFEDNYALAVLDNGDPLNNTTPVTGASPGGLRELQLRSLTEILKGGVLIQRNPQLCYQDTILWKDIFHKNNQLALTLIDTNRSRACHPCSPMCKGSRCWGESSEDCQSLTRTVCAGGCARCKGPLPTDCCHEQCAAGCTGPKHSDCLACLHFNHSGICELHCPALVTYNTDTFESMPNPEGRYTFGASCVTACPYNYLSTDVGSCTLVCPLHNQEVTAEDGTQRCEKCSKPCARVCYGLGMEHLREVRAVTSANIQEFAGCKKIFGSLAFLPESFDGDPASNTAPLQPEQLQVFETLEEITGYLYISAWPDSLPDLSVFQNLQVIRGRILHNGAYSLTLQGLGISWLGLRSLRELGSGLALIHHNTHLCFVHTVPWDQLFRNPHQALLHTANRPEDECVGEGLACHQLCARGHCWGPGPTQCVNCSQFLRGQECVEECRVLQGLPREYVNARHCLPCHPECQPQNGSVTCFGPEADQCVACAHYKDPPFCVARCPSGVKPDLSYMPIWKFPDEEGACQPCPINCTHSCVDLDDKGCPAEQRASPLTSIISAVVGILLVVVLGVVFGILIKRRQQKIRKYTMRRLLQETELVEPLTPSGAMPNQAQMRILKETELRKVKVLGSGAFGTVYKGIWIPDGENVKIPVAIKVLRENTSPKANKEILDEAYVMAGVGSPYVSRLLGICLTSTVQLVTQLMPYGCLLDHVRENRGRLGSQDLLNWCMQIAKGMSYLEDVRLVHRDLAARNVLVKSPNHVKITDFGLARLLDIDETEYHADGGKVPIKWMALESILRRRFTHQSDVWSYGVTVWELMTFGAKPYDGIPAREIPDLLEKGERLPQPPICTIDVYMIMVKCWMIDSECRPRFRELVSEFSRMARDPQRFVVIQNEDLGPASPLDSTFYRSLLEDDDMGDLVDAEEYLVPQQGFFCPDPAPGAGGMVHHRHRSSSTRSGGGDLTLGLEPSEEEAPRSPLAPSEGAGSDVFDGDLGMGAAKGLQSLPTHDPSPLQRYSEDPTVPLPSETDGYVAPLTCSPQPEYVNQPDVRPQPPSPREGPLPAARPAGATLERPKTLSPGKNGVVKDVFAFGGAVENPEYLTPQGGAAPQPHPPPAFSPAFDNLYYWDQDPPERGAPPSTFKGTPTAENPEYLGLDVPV

[3] = reduced viability of SK-BR-3 breast cancer cells – cell-based, 24 h, human, pilot screen (AID 572;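 active = viability at or below 10% of carrier control in both of two separate runs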;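 also: compound exposure lasted between 18 and 24 h rather than exactly 24 h; 100% = carrier-treated control wells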); conditions: SK-BR-3 viability, CellTiter-Glo luminescence, at 10 µM, stronger effect = lower value
[4] = HUVEC growth inhibition – cell-based, human, primary screen (AID 575;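 active = viability at or below 30% in both replicate assays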;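 also: 100% = median of untreated cell wells with 0.1% DMSO on each plate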); conditions: HUVEC proliferation, CellTiter-Glo luminescence, 72 h; at 10 µM; stronger effect = lower value
Outline: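 Test system: primary human umbilical vein endothelial cells; medium: endothelial basal medium with 2% FBS plus growth supplements; dosing: 10 µM compound only; times: 72 h treatment at 37 °C; signal: CTG luminescence; read-out: % viability relative to median vehicle-well signal on each plate; control set: vehicle and MePR control wells; plate: 384-well, collagen-coated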

[5] = H69AR cell proliferation blockers – human, duplicate replicates, primary screen (AID 580;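 active = viability at or under a set limit in both replicates, limit being median viability minus 3 SD, cut at about 48% in these data, passing the limit was not always enough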;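 also: 100% = mean luminescence of untreated wells and 0% = no signal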); conditions: H69AR lung tumor cells viability, ATP luminescence, 72 h; at 10 µM; stronger effect = lower value
[6] = MRP1 drug-resistance reversers in H69AR cells – cell-based, doxorubicin co-treatment, pilot screen (AID 601;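 active = viability loss from added drug above about 55%, and viability with drug at most 40%, in both replicates, limit read from the data, passing the limit was not always enough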); conditions: CellTiter-Glo, 72 h, at 10 µM; for differential viability (reversal): stronger effect = higher value
[7] = yeast transport mutant growth inhibition pilot in 384-well plates, post-Golgi transport modulator project (AID 636; in the data active = inhibition above about 31%); conditions: absorbance 615 nm, about 18 h, stronger effect = higher value
[8] = growth suppression of yeast trafficking mutant, preliminary HTS, modulators of trafficking downstream of Golgi apparatus project, 1536-format plate, OD 615 nm (AID 637); conditions: yeast transport mutant growth, absorbance 615 nm, 18 h; stronger effect = higher value
[9] = H69AR cells + 2 uM doxorubicin, measured here: viability with 2 uM doxorubicin, stronger effect = lower value
[10] = H69AR cells, compound alone cytotoxicity

Compound | viability [1] | Her2 level [2] | viability [3] | viability [4] | viability [5] | differential viability (reversal) ([6]; H69AR cells + 2 uM doxorubicin) | viability [6, 9] | viability [6, 10] | inhibition [7] | inhibition [8]
CCCCOc1ccc(-c2ncc(C(=O)OCC)c(N)n2)cc1 | 89.5% | 88% (inactive) | 89.5% (inactive) | 103% (inactive) | 90% (inactive) | 8.43% (inactive) | 81.5% | 90% | -6.8% (inactive) | -6.03% (inactive)
Nc1nonc1-c1noc(-c2ccccc2Br)n1 | 112% | 76.5% (inactive) | 112% (inactive) | 54.7% (inactive) | 95.1% (inactive) | 3.17% (inactive) | 92% | 95.1% | -6.62% (inactive) | 5.67% (inactive)
CCOCCCNC(=O)c1cc2sc(Cl)cc2n1CC | 89% | 88% (inactive) | 89% (inactive) | 60% (inactive) | 28.5% (active) | -44% (inactive) | 72.5% | 28.5% | -8.36% (inactive) | -0.95% (inactive)
CCCCn1c(SCC(=O)NCc2ccccc2)nc2ccc(N3CCOCC3)cc2c1=O | 80% | 89.5% (inactive) | 80% (inactive) | 98.1% (inactive) | 74% (inactive) | -5.76% (inactive) | 79.8% | 74% | -1.22% (inactive) | 1.8% (inactive)
Cc1nc(C)c2c(c1C(F)(F)F)-c1ccccc1C2(F)F | 98% | 98% (inactive) | 98% (inactive) | 102% (inactive) | 105% (inactive) | 16.4% (inactive) | 88.9% | 105% | -4.4% (inactive) | -5.08% (inactive)
COCc1nnc(NC(=O)c2ccc(NC(C)=O)cc2)s1 | 100% | 102% (inactive) | 100% (inactive) | 86.4% (inactive) | 105% (inactive) | 14.8% (inactive) | 90.2% | 105% | 0.13% (inactive) | -9.19% (inactive)
CCN(CC)CCOC(=O)c1cccc(OC)c1 | 115% | 105% (inactive) | 115% (inactive) | 96.9% (inactive) | 90.2% (inactive) | -4.21% (inactive) | 94.4% | 90.2% | -5.07% (inactive) | -2.79% (inactive)
COC1CCCCC1NS(=O)(=O)c1ccccc1 (stereo not given) | 106% | 96.5% (inactive) | 106% (inactive) | 97.8% (inactive) | 97.7% (inactive) | 1.47% (inactive) | 96.2% | 97.7% | -3.59% (inactive) | 3.17% (inactive)
CCOC(=O)CN1C2=NCCN2c2ccccc21 | 89.5% | 82% (inactive) | 89.5% (inactive) | 96.1% (inactive) | 99% (inactive) | 10.9% (inactive) | 88.1% | 99% | -2.63% (inactive) | -4% (inactive)
COCCn1c(=O)[nH]c2cc(C(=O)N3CCN(Cc4ccc5c(c4)OCO5)CC3)ccc2c1=O | 93.5% | 106% (inactive) | 93.5% (inactive) | 117% (inactive) | 93.1% (inactive) | -1.86% (inactive) | 94.9% | 93.1% | 1.47% (inactive) | 9.34% (inactive)
Cc1cc(S(=O)(=O)n2cnc3ccccc32)c(C)cc1Cl | 86.5% | 120% (inactive) | 86.5% (inactive) | 99.1% (inactive) | 102% (inactive) | 9.41% (inactive) | 92.4% | 102% | -3.42% (inactive) | -3.97% (inactive)
CCn1c(CNc2ccc(C)cc2)nnc1SCC(=O)NCc1ccccc1 | 89% | 100% (inactive) | 89% (inactive) | 91.1% (inactive) | 86.6% (inactive) | -0.975% (inactive) | 87.6% | 86.6% | 0.13% (inactive) | 3.93% (inactive)
COC(=O)c1cc(Oc2ccc(C(=O)OC)cc2N)cc(C(=O)OC)c1 | 95% | 100% (inactive) | 95% (inactive) | 99.1% (inactive) | 96.5% (inactive) | -2.62% (inactive) | 99.2% | 96.5% | -1.32% (inactive) | -5.82% (inactive)
COC(=O)c1cc2ccsc2n1CC(=O)N(C)c1ccccc1 | 89.5% | 94.5% (inactive) | 89.5% (inactive) | 90.2% (inactive) | 84.2% (inactive) | 0.29% (inactive) | 84% | 84.2% | 0.26% (inactive) | -1.83% (inactive)
COc1cccc(OCCSc2nnc3sc4ccccc4n23)c1 | 86% | 98% (inactive) | 86% (inactive) | 106% (inactive) | 85.3% (inactive) | -6.48% (inactive) | 91.8% | 85.3% | 2.73% (inactive) | 0.66% (inactive)
